Molecules are shown by their SMILES. Activity calls are given as the source filed them. No cut-off for these calls is given here.

This passage reports Efficacy and Activity results from ChEMBL document CHEMBL1157537 (J Med Chem, 2008).

Test [1] addresses T1, Progesterone receptor (Homo sapiens) (UniProt P06401).
T1 sequence (whole entry): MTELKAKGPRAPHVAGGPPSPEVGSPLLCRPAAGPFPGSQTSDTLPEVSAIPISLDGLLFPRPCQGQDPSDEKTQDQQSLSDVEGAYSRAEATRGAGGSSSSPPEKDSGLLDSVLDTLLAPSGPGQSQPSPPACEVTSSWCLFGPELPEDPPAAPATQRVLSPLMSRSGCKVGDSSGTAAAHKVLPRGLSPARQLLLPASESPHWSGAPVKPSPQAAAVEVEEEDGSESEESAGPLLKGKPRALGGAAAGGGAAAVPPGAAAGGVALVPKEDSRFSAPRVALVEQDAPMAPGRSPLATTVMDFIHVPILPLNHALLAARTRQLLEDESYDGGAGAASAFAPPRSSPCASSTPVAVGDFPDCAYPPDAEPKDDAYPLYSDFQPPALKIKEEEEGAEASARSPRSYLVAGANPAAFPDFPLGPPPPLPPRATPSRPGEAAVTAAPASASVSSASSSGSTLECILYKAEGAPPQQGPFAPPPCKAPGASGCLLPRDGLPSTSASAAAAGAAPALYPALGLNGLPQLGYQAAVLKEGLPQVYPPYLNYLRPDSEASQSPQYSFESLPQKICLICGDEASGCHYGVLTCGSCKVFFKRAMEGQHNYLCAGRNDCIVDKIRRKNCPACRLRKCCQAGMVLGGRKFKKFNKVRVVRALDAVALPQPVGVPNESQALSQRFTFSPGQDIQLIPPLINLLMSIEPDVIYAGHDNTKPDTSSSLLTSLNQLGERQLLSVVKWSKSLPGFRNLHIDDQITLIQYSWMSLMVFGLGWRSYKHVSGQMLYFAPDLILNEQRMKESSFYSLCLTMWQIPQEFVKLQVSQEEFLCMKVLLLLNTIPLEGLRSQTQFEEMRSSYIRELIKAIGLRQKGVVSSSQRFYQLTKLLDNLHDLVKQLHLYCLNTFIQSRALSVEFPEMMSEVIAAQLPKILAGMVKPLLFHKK
Description: Agonist activity at human progesterone receptor relative to progesterone. Format: functional.

Test [2] deals with T1, Progesterone receptor (Homo sapiens). Description: Agonist activity at human progesterone receptor in human T47D cells assessed as alkaline phosphatase activity relative to progesterone. The test is classed as functional, cell-based.
For test [3], the target named is T2, Androgen receptor (Homo sapiens) (UniProt P10275).
T2 sequence (whole entry): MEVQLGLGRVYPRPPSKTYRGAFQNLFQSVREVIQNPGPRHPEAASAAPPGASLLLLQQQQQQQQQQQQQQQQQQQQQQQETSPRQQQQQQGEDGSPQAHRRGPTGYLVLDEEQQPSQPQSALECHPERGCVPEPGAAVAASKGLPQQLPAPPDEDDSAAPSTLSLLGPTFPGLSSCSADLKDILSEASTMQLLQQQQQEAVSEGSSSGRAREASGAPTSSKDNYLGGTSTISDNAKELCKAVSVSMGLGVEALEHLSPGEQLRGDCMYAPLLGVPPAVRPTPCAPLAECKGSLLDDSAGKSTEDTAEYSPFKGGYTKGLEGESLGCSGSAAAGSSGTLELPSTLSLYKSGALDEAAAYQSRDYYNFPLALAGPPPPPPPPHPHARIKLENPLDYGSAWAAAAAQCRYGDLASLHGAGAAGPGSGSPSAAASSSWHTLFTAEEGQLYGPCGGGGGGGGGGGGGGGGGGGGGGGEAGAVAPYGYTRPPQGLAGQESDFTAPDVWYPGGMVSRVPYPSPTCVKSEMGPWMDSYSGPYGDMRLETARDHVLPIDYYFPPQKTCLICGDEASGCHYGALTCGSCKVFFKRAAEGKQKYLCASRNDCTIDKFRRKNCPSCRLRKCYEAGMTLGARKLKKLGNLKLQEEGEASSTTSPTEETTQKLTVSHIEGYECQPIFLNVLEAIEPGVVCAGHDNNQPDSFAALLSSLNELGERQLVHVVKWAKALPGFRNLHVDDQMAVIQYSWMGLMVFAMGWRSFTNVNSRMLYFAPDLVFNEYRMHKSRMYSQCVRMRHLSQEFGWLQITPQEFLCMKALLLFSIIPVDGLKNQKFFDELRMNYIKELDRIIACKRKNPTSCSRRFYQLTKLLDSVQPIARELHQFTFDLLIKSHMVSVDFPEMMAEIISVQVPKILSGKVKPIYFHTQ
The test can be described thus: Agonist activity at human androgen receptor relative to dihydrotestosterone. The test is classed as functional.

Test [4] deals with T3, Estrogen receptor (Homo sapiens) (UniProt P03372).
T3 sequence (whole entry): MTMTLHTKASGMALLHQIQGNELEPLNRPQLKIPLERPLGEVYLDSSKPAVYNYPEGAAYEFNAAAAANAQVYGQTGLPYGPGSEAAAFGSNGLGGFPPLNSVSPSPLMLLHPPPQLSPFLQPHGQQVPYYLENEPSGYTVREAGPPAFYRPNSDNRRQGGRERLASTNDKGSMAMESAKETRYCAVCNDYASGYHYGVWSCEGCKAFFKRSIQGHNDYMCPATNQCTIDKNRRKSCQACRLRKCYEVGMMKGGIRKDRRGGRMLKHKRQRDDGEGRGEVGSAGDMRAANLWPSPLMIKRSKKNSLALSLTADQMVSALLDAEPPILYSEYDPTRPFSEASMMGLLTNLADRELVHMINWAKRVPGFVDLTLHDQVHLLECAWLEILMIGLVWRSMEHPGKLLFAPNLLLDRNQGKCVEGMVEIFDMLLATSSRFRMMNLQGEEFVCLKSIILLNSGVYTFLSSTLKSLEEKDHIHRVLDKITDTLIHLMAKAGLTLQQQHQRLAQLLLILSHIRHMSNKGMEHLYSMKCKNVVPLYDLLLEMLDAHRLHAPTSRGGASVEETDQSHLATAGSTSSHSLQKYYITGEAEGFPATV
The test can be described thus: Agonist activity at human estrogen receptor alpha relative to 17-beta-estradiol. The test is classed as functional.

For test [5], the species on record is Rattus norvegicus. The test can be described thus: Progestational activity in estrone-treated ovariectomized rat assessed as effect on uterine epithelial cell height. The test is classed as functional, organism-based. The gist of the method:
(§1)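 Ovariectomized rats were treated with estrone, alone or combined with test progestin, and compared with vehicle and estrone-only groups. Endpoints were uterine epithelial cell height, vaginal epithelial thickness and mammary alveolar bud proliferation.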

The species entered for test [6] is Rattus norvegicus. Description: Progestational activity in estrone-treated ovariectomized rat assessed as reduction of breast alveolar bud proliferation. Format: functional, organism-based. The gist of the method:
as §1

For the next test, the system named is Cynomolgus monkey. The test can be described thus: Inhibition of ovulation in cynomolgus monkey assessed as reduction of progesterone level after 3 weeks. As to conditions: Macaca fascicularis. The test is classed as functional, organism-based.

For `CC1=C[C@@H]([C@@H]2Oc3c(F)cc(F)cc3-c3ccc4c(c32)C(C)=CC(C)(C)N4)CCC1` (stereo in doubt; (-)-5c), the Efficacy in test [1] was found to be 145%; in test [2], 55%; in test [3], 177%; in test [4], 5%. The result in the test filed under Rattus norvegicus [5], in the test filed under Rattus norvegicus [6] and with Cynomolgus monkey was Active.
